Measurements: ChEMBL document CHEMBL1156240, “Papyriferic acid derivatives as reversal agents of multidrug resistance in cancer cells” (Bioorg Med Chem, 2010)

Legend:
[1] = Cytotoxicity against human multidrug-resistant KB-C2 cells after 48 hrs by MTT assay; assay type: functional, cell-based; details: KB-C2, 48 h
Procedure, shortened: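 Seeded 5 × 10³ cells/well, preincubated 24 h, then compounds at 2, 10, 50, 100 µg/mL in medium (0.5% DMSO final) for 48 h. MTT 0.5 mg/mL for 4 h, formazan dissolved in DMSO, OD 540 nm; IC50 relative to vehicle controls.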

KB = assay: Cytotoxicity against human KB cells after 48 hrs by MTT assay; assay type: functional, cell-based

Which IC50 [1] does the source give for `CC(C)OC(=O)CC(=O)O[C@@H]1CC[C@]2(C)[C@H]3CC[C@@H]4[C@@H]([C@]5(C)CC[C@H](C(C)(C)O)O5)CC[C@@]4(C)[C@]3(C)CC[C@H]2C1(C)C` here?
The IC50 was greater than 100 µM.

And the IC50 (KB)?
The IC50 was greater than 100 µM.

Which IC50 [1] does the source give for `CCCCCOC(=O)CC(=O)O[C@@H]1CC[C@]2(C)[C@H]3C[C@@H](OC(C)=O)[C@@H]4[C@@H]([C@]5(C)CC[C@H](C(C)(C)O)O5)CC[C@@]4(C)[C@]3(C)CC[C@H]2C1(C)C` here?
Its IC50 is greater than 100 µM.

What about the IC50 (KB) of the same molecule?
The IC50 was 45.4 µM.

Which IC50 [1] does the source give for `CCCNC(=O)CC(=O)O[C@@H]1CC[C@]2(C)[C@H]3C[C@@H](OC(C)=O)[C@@H]4[C@@H]([C@]5(C)CC[C@H](C(C)(C)O)O5)CC[C@@]4(C)[C@]3(C)CC[C@H]2C1(C)C` here?
Its IC50 is 40.8 µM.

What about the IC50 (KB) of the same molecule?
The IC50 was 46.1 µM.

What does the source list for `CCCCCCCCCNC(=O)CC(=O)O[C@@H]1CC[C@]2(C)[C@H]3C[C@@H](OC(C)=O)[C@@H]4[C@@H]([C@]5(C)CC[C@H](C(C)(C)O)O5)CC[C@@]4(C)[C@]3(C)CC[C@H]2C1(C)C`?
IC50 [1]: > 100 µM; IC50 (KB): 42.8 µM

What does the source list for `CC(=O)O[C@@H]1C[C@@H]2[C@@]3(C)CC[C@@H](OC(=O)CC(=O)Nc4ccccc4)C(C)(C)[C@@H]3CC[C@@]2(C)[C@]2(C)CC[C@H]([C@]3(C)CC[C@H](C(C)(C)O)O3)[C@@H]12`?
IC50 [1]: 26.2 µM; IC50 (KB): 28.3 µM

Which results are given for `COc1cccc2c1C(=O)c1c(O)c3c(c(O)c1C2=O)C[C@@](O)(C(C)=O)C[C@@H]3O[C@H]1C[C@H](N)[C@H](O)[C@H](C)O1` [DAUNORUBICIN]?
IC50 [1]: 16.2 µM; IC50 (KB): 0.64 µM

For `COc1cc2c(c(OC)c1OC)-c1ccc(OC)c(=O)cc1[C@@H](NC(C)=O)CC2` [COLCHICINE], which IC50 [1] is on record?
The IC50 was 10.9 µM.

For `CC(=O)O[C@@H]1C[C@@H]2[C@@]3(C)CC[C@@H](OC(=O)CC(=O)OCC(C)C)C(C)(C)[C@@H]3CC[C@@]2(C)[C@]2(C)CC[C@H]([C@]3(C)CC[C@H](C(C)(C)O)O3)[C@@H]12`, which IC50 [1] is on record?
Its IC50 is greater than 100 µM.

And the IC50 (KB)?
The IC50 was 33.3 µM.

With `CCOC(=O)CC(=O)O[C@@H]1CC[C@]2(C)[C@H]3CC[C@@H]4[C@@H]([C@]5(C)CC[C@H](C(C)(C)O)O5)CC[C@@]4(C)[C@]3(C)CC[C@H]2C1(C)C` as the molecule, how does the IC50 [1] read?
Its IC50 is greater than 100 µM.

And the IC50 (KB)?
The IC50 was greater than 100 µM.

What does the source list for `CC(=O)O[C@@H]1C[C@@H]2[C@@]3(C)CC[C@@H](OC(=O)CC(=O)OC(C)(C)C)C(C)(C)[C@@H]3CC[C@@]2(C)[C@]2(C)CC[C@H]([C@]3(C)CC[C@H](C(C)(C)O)O3)[C@@H]12`?
IC50 [1]: > 100 µM; IC50 (KB): 31.5 µM

Which IC50 [1] does the source give for `CCCCCCCCCNC(=O)CC(=O)O[C@@H]1CC[C@]2(C)[C@H]3C[C@@H](OC(C)=O)[C@@H]4[C@@H]([C@]5(C)CC[C@H](C(C)(C)OC(=O)C(=O)NCCCCCCCCC)O5)CC[C@@]4(C)[C@]3(C)CC[C@H]2C1(C)C` here?
Its IC50 is greater than 100 µM.

And the IC50 (KB)?
Its IC50 is greater than 100 µM.

For `CCCOC(=O)CC(=O)O[C@@H]1CC[C@]2(C)[C@H]3C[C@@H](OC(C)=O)[C@@H]4[C@@H]([C@]5(C)CC[C@H](C(C)(C)O)O5)CC[C@@]4(C)[C@]3(C)CC[C@H]2C1(C)C`, which IC50 [1] is on record?
The IC50 was 67.8 µM.

What about the IC50 (KB) of the same molecule?
Its IC50 is 27.8 µM.

What does the source list for `CC(=O)O[C@@H]1C[C@@H]2[C@@]3(C)CC[C@@H](OC(=O)CC(=O)NC(C)(C)C)C(C)(C)[C@@H]3CC[C@@]2(C)[C@]2(C)CC[C@H]([C@]3(C)CC[C@H](C(C)(C)OC(=O)C(=O)NC(C)(C)C)O3)[C@@H]12`?
IC50 [1]: > 100 µM; IC50 (KB): > 100 µM

For `COc1ccc(OC)c(NC(=O)CC(=O)O[C@@H]2CC[C@]3(C)[C@H]4C[C@@H](OC(C)=O)[C@@H]5[C@@H]([C@]6(C)CC[C@H](C(C)(C)O)O6)CC[C@@]5(C)[C@]4(C)CC[C@H]3C2(C)C)c1`, which IC50 [1] is on record?
The IC50 was greater than 100 µM.

And the IC50 (KB)?
Its IC50 is greater than 100 µM.

With `CCCCCCCOC(=O)CC(=O)O[C@@H]1CC[C@]2(C)[C@H]3CC[C@@H]4[C@@H]([C@]5(C)CC[C@H](C(C)(C)O)O5)CC[C@@]4(C)[C@]3(C)CC[C@H]2C1(C)C` as the molecule, how does the IC50 [1] read?
Its IC50 is greater than 100 µM.

And the IC50 (KB)?
Its IC50 is greater than 100 µM.

For `COc1ccc(CCN(C)CCCC(C#N)(c2ccc(OC)c(OC)c2)C(C)C)cc1OC` (stereo not given), which IC50 [1] is on record?
Its IC50 is greater than 100 µM.
